{"data": "Experimental data gathered from unrelated publications", "KIT V559D": "Mast/stem cell growth factor receptor Kit (KIT, Homo sapiens, UniProt P10721, V559D)", "KIT L576P": "Mast/stem cell growth factor receptor Kit (KIT, Homo sapiens, UniProt P10721, L576P)", "KIT D816V": "Mast/stem cell growth factor receptor Kit (KIT, Homo sapiens, UniProt P10721, D816V)", "KIT A829P": "Mast/stem cell growth factor receptor Kit (KIT, Homo sapiens, UniProt P10721, A829P)", "KIT D816H": "Mast/stem cell growth factor receptor Kit (KIT, Homo sapiens, UniProt P10721, D816H)", "KIT T670I/V559D": "Mast/stem cell growth factor receptor Kit (KIT, Homo sapiens, UniProt P10721, T670I/V559D)", "note": "Protocols differ between the studies behind these lines."}
{"SMILES": "c1cncc(-c2cccc(Nc3nccc(NC4CCCCC4)n3)c2)c1", "target": "KIT V559D", "read-out": "binding", "technique": "competition with immobilised ligand", "concentration": "10 µM", "remaining binding [%]": 1.2}
{"SMILES": "O=C(Nc1cccnn1)N1CCC(=Cc2cccc(Oc3ccc(C(F)(F)F)cn3)c2)CC1", "target": "KIT L576P", "read-out": "binding", "technique": "competition with immobilised ligand", "concentration": "1 µM", "remaining binding [%]": 0}
{"SMILES": "C[C@H]1CCN(c2nccc(-c3cnn4ncccc34)n2)C1", "target": "KIT D816V", "read-out": "binding", "concentration": "1 µM", "remaining binding [%]": 100}
{"SMILES": "Cc1c(NC(=O)c2cc(C(N)=O)nc3cc(F)ccc23)c(C(F)(F)F)nn1Cc1ccc(C(C)(C)C)cc1", "target": "KIT L576P", "read-out": "cell-free assay", "technique": "competition with immobilised ligand", "concentration": "1 µM", "remaining binding [%]": 95}
{"SMILES": "N[C@@H]1CCN(c2nccc(-c3cnn4ncccc34)n2)C1", "target": "KIT A829P", "read-out": "binding", "concentration": "1 µM", "remaining binding [%]": 100}
{"SMILES": "CN1CCN(c2ccc(Nc3nccc(-c4cccc([N+](=O)[O-])c4)n3)cc2C(F)(F)F)CC1", "target": "KIT L576P", "read-out": "binding", "concentration": "10 µM", "remaining binding [%]": 0.05}
{"SMILES": "COc1cc(-c2cn(C3CCc4ccccc4N(CC(F)(F)F)C3=O)nn2)ccc1-n1ccc(C)n1 (stereo not drawn)", "target": "Mast/stem cell growth factor receptor Kit, autoinhibited (KIT, Homo sapiens, UniProt P10721)", "read-out": "cell-free assay", "technique": "competition with immobilised ligand", "concentration": "1 µM", "remaining binding [%]": 100}
{"SMILES": "c1cnn2ncc(-c3ccnc(N4CCC45COC5)n3)c2c1", "target": "KIT V559D", "read-out": "binding", "concentration": "1 µM", "remaining binding [%]": 78}
{"SMILES": "O=C(c1ccc(Nc2nccc(-c3cc4ccccc4s3)n2)cc1)N1CCC(N2CCCC2)CC1", "target": "KIT L576P", "read-out": "binding", "technique": "competition with immobilised ligand", "concentration": "1 µM", "remaining binding [%]": 8.6}
{"SMILES": "CCN1CCN(Cc2ccc(C(=O)Nc3ccc(C)c(Oc4ccc5c(c4)CC(=O)N5)c3)cc2C(F)(F)F)CC1", "target": "Mast/stem cell growth factor receptor Kit (KIT, Homo sapiens, UniProt P10721)", "read-out": "binding", "technique": "competition with immobilised ligand", "concentration": "1 µM", "remaining binding [%]": 0.85}
{"SMILES": "O=C(c1ccc(Nc2ncc(Cl)c(-c3cc4ccccc4s3)n2)cc1)N1CCC(N2CCCC2)CC1", "target": "KIT D816V", "read-out": "binding", "technique": "competition with immobilised ligand", "concentration": "1 µM", "remaining binding [%]": 13}
{"SMILES": "CC1CCCN1c1nccc(-c2cnn3ncccc23)n1 (stereo not drawn)", "target": "KIT L576P", "read-out": "binding", "concentration": "1 µM", "remaining binding [%]": 100}
{"SMILES": "COc1cnc(Nc2cccc(S(N)(=O)=O)c2)nc1N1CCN(c2ccccc2)CC1", "target": "KIT A829P", "read-out": "binding", "technique": "competition with immobilised ligand", "concentration": "1 µM", "remaining binding [%]": 65}
{"SMILES": "COc1ncc2cc3ccccc3nc2c1C#N", "target": "KIT D816H", "read-out": "cell-free assay", "technique": "competition with immobilised ligand", "concentration": "5 µM", "remaining binding [%]": 100}
{"SMILES": "O=C(NCC1CCOCC1)c1n[nH]cc1NC(=O)c1c(F)cccc1F", "target": "KIT L576P", "read-out": "binding", "technique": "competition with immobilised ligand", "concentration": "1 µM", "remaining binding [%]": 100}
{"SMILES": "CN(C)c1nccc(-c2cnn3ncccc23)n1", "target": "KIT D816H", "read-out": "binding", "concentration": "1 µM", "remaining binding [%]": 60}
{"SMILES": "Nc1cnc(N2CCc3cc(S(=O)(=O)Nc4c(F)cc(Cl)cc4F)cc(N4CCCC4=O)c32)nc1", "target": "KIT D816H", "read-out": "cell-free assay", "technique": "competition with immobilised ligand", "concentration": "1 µM", "remaining binding [%]": 100}
{"SMILES": "C[C@@H](c1ccc(-n2cnc3c(N)ncnc32)cc1)N1CCc2nn(C)c(Cc3ccccc3)c2C1=O", "target": "KIT A829P", "read-out": "binding", "technique": "competition with immobilised ligand", "concentration": "0.1 µM", "remaining binding [%]": 52}
{"SMILES": "Cc1cc(NC(=O)c2cccc(S(F)(F)(F)(F)F)c2)cc(-n2ccn3nc(-c4cccnc4)cc23)c1", "target": "KIT L576P", "read-out": "cell-free assay", "technique": "competition with immobilised ligand", "concentration": "1 µM", "remaining binding [%]": 100}
{"SMILES": "CN(CCCC(F)(F)F)c1nccc(-c2cnn3ncccc23)n1", "target": "KIT D816H", "read-out": "binding", "concentration": "1 µM", "remaining binding [%]": 77}
{"SMILES": "Cn1nc(C(F)(F)F)cc1-c1cnc(N2CCc3cc(S(=O)(=O)Nc4c(F)cc(Cl)cc4F)cc(N4CCCC4=O)c32)nc1", "target": "KIT D816H", "read-out": "cell-free assay", "technique": "competition with immobilised ligand", "concentration": "1 µM", "remaining binding [%]": 77}
{"SMILES": "O=C(NCCCN1CCOCC1)c1ccc(Nc2nccc(-c3cc4ccccc4s3)n2)cc1", "target": "KIT T670I/V559D", "read-out": "binding", "technique": "competition with immobilised ligand", "concentration": "1 µM", "remaining binding [%]": 29}
{"SMILES": "N#Cc1ccc(Nc2ccc3[nH]c(=O)[nH]c3c2)c(Cl)c1", "target": "KIT D816V", "read-out": "cell-free assay", "technique": "competition with immobilised ligand", "concentration": "1 µM", "remaining binding [%]": 88}
{"SMILES": "COc1cnc(Nc2cccc(S(N)(=O)=O)c2)nc1N1CCN(c2ccccc2)C(=O)C1", "target": "KIT T670I/V559D", "read-out": "binding", "technique": "competition with immobilised ligand", "concentration": "1 µM", "remaining binding [%]": 100}
